Source: ChEMBL document CHEMBL5058577, “EUbOPEN Chemogenomics Library 2 (Multiplex)” (2022)

Test system: U2OS
Assay: Multiplex assay against U2OS
Format: toxicity, cell-based
Settings: human
Method in brief: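 Per cents of healthy-nucleus cells form the tubulin, mitochondrial-mass and membrane-permeability phenotype values. Live cells were stained at seeding with Hoechst33342, BioTracker Green Microtubule Cytoskeleton Dye, MitoTracker Red and Annexin V Alexa Fluor 680. After compound addition they were imaged on a CQ1 microscope at 37°C and 5% CO2, and CellPathfinder machine-learning gating split them into Hoechst high-intensity objects or normal cells, normal cells into healthy, pyknosed or fragmented nuclei, and pyknosed cells into mitotic or apoptotic.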

[1] = 12 h, 1 µM, compound concentration 1 uM, replicate 1
[2] = 12 h, 1 µM, compound concentration 1 uM, replicate 2
[3] = 12 h, 10 µM, compound concentration 10 uM, replicate 1
[4] = 12 h, 10 µM, compound concentration 10 uM, replicate 2
[5] = 24 h, 1 µM, compound concentration 1 uM, replicate 1
[6] = 24 h, 1 µM, compound concentration 1 uM, replicate 2
[7] = 24 h, 10 µM, compound concentration 10 uM, replicate 1
[8] = 24 h, 10 µM, compound concentration 10 uM, replicate 2
[9] = 48 h, 1 µM, compound concentration 1 uM, replicate 1
[10] = 48 h, 1 µM, compound concentration 1 uM, replicate 2
[11] = 48 h, 10 µM, compound concentration 10 uM, replicate 1
[12] = 48 h, 10 µM, compound concentration 10 uM, replicate 2

In the case of `CCCCC(=O)N(Cc1ccc(-c2ccccc2-c2nnn[nH]2)cc1)[C@H](C(=O)O)C(C)C`, the “Population Apoptotic (%)” value [1] is reported as 85%, the “Population Fragmented Nuclei (%)” value [1] is reported as 28% and the “Population Healthy Nuclei (%)” value [1] is reported as 63%. For the same compound, the “Population Hoechst High Intensity Objects (%)” value [1] was 1%, the “Population Membrane Permeable-Phenotype (%)” value [1] was 8% and the “Population Mitochondria Different-Phenotype (%)” value [1] was 3%. For the same compound, the “Population Mitotic Cells (%)” value [1] was 14%, the “Population Normal (%)” value [1] was 98% and the “Population Pyknosed Nuclei (%)” value [1] was 8%. The “Population Tubulin-Different-Phenotype (%)” value [1] was 4%, the “Total Cell Count” value [1] was 259 and the “Population Apoptotic (%)” value [2] was 100%. The “Population Fragmented Nuclei (%)” value [2] was 15%, the “Population Healthy Nuclei (%)” value [2] was 79% and the “Population Hoechst High Intensity Objects (%)” value [2] was 3%. The “Population Membrane Permeable-Phenotype (%)” value [2] was 9%, the “Population Mitochondria Different-Phenotype (%)” value [2] was 5% and the “Population Mitotic Cells (%)” value [2] was 0%. The “Population Normal (%)” value [2] was 96%, the “Population Pyknosed Nuclei (%)” value [2] was 4% and the “Population Tubulin-Different-Phenotype (%)” value [2] was 2%. For the same compound, the “Total Cell Count” value [2] was 130, the “Population Apoptotic (%)” value [3] was 75% and the “Population Fragmented Nuclei (%)” value [3] was 35%. The “Population Healthy Nuclei (%)” value [3] was 55%, the “Population Hoechst High Intensity Objects (%)” value [3] was 1% and the “Population Membrane Permeable-Phenotype (%)” value [3] was 3%. The “Population Mitochondria Different-Phenotype (%)” value [3] was 2%, the “Population Mitotic Cells (%)” value [3] was 25% and the “Population Normal (%)” value [3] was 98%. For the same compound, the “Population Pyknosed Nuclei (%)” value [3] was 9%, the “Population Tubulin-Different-Phenotype (%)” value [3] was 2% and the “Total Cell Count” value [3] was 218. For the same compound, the “Population Fragmented Nuclei (%)” value [4] was 24%, the “Population Healthy Nuclei (%)” value [4] was 71% and the “Population Hoechst High Intensity Objects (%)” value [4] was 0%. The “Population Membrane Permeable-Phenotype (%)” value [4] was 1%, the “Population Normal (%)” value [4] was 99% and the “Population Pyknosed Nuclei (%)” value [4] was 3%. The “Population Tubulin-Different-Phenotype (%)” value [4] was 0%, the “Total Cell Count” value [4] was 108 and the “Population Apoptotic (%)” value [5] was 86%. The “Population Fragmented Nuclei (%)” value [5] was 23%, the “Population Healthy Nuclei (%)” value [5] was 68% and the “Population Hoechst High Intensity Objects (%)” value [5] was 2%. For the same compound, the “Population Membrane Permeable-Phenotype (%)” value [5] was 5%, the “Population Mitochondria Different-Phenotype (%)” value [5] was 3% and the “Population Mitotic Cells (%)” value [5] was 13%. For the same compound, the “Population Normal (%)” value [5] was 97%, the “Population Pyknosed Nuclei (%)” value [5] was 7% and the “Population Tubulin-Different-Phenotype (%)” value [5] was 2%. For the same compound, the “Total Cell Count” value [5] was 289, the “Population Apoptotic (%)” value [6] was 83% and the “Population Fragmented Nuclei (%)” value [6] was 10%. For the same compound, the “Population Healthy Nuclei (%)” value [6] was 77%, the “Population Hoechst High Intensity Objects (%)” value [6] was 6% and the “Population Membrane Permeable-Phenotype (%)” value [6] was 9%. For the same compound, the “Population Mitochondria Different-Phenotype (%)” value [6] was 6%, the “Population Mitotic Cells (%)” value [6] was 16% and the “Population Normal (%)” value [6] was 93%. The “Population Pyknosed Nuclei (%)” value [6] was 12%, the “Population Tubulin-Different-Phenotype (%)” value [6] was 7% and the “Total Cell Count” value [6] was 158. The “Population Apoptotic (%)” value [7] was 82%, the “Population Fragmented Nuclei (%)” value [7] was 31% and the “Population Healthy Nuclei (%)” value [7] was 59%. For the same compound, the “Population Hoechst High Intensity Objects (%)” value [7] was 2%, the “Population Membrane Permeable-Phenotype (%)” value [7] was 3% and the “Population Mitochondria Different-Phenotype (%)” value [7] was 2%. For the same compound, the “Population Mitotic Cells (%)” value [7] was 17%, the “Population Normal (%)” value [7] was 97% and the “Population Pyknosed Nuclei (%)” value [7] was 8%. For the same compound, the “Population Tubulin-Different-Phenotype (%)” value [7] was 2%, the “Total Cell Count” value [7] was 272 and the “Population Apoptotic (%)” value [8] was 84%. The “Population Fragmented Nuclei (%)” value [8] was 22%, the “Population Healthy Nuclei (%)” value [8] was 67% and the “Population Hoechst High Intensity Objects (%)” value [8] was 0%. For the same compound, the “Population Membrane Permeable-Phenotype (%)” value [8] was 4%, the “Population Mitochondria Different-Phenotype (%)” value [8] was 8% and the “Population Mitotic Cells (%)” value [8] was 15%. For the same compound, the “Population Normal (%)” value [8] was 100%, the “Population Pyknosed Nuclei (%)” value [8] was 9% and the “Population Tubulin-Different-Phenotype (%)” value [8] was 6%. The “Total Cell Count” value [8] was 135, the “Population Apoptotic (%)” value [9] was 86% and the “Population Fragmented Nuclei (%)” value [9] was 17%. For the same compound, the “Population Healthy Nuclei (%)” value [9] was 75%, the “Population Hoechst High Intensity Objects (%)” value [9] was 2% and the “Population Membrane Permeable-Phenotype (%)” value [9] was 5%. The “Population Mitochondria Different-Phenotype (%)” value [9] was 3%, the “Population Mitotic Cells (%)” value [9] was 13% and the “Population Normal (%)” value [9] was 97%. The “Population Pyknosed Nuclei (%)” value [9] was 7%, the “Population Tubulin-Different-Phenotype (%)” value [9] was 2% and the “Total Cell Count” value [9] was 397. For the same compound, the “Population Apoptotic (%)” value [10] was 85%, the “Population Fragmented Nuclei (%)” value [10] was 20% and the “Population Healthy Nuclei (%)” value [10] was 68%. The “Population Hoechst High Intensity Objects (%)” value [10] was 3%, the “Population Membrane Permeable-Phenotype (%)” value [10] was 7% and the “Population Mitotic Cells (%)” value [10] was 15%. For the same compound, the “Population Normal (%)” value [10] was 96%, the “Population Pyknosed Nuclei (%)” value [10] was 10% and the “Population Tubulin-Different-Phenotype (%)” value [10] was 3%. The “Total Cell Count” value [10] was 201, the “Population Apoptotic (%)” value [11] was 83% and the “Population Fragmented Nuclei (%)” value [11] was 22%. For the same compound, the “Population Healthy Nuclei (%)” value [11] was 70%, the “Population Hoechst High Intensity Objects (%)” value [11] was 1% and the “Population Membrane Permeable-Phenotype (%)” value [11] was 6%. The “Population Mitochondria Different-Phenotype (%)” value [11] was 2%, the “Population Mitotic Cells (%)” value [11] was 16% and the “Population Normal (%)” value [11] was 98%. For the same compound, the “Population Pyknosed Nuclei (%)” value [11] was 7%, the “Population Tubulin-Different-Phenotype (%)” value [11] was 2% and the “Total Cell Count” value [11] was 347. The “Population Apoptotic (%)” value [12] was 87%, the “Population Fragmented Nuclei (%)” value [12] was 21% and the “Population Healthy Nuclei (%)” value [12] was 60%. For the same compound, the “Population Hoechst High Intensity Objects (%)” value [12] was 4%, the “Population Membrane Permeable-Phenotype (%)” value [12] was 4% and the “Population Mitochondria Different-Phenotype (%)” value [12] was 3%. The “Population Mitotic Cells (%)” value [12] was 12%, the “Population Normal (%)” value [12] was 95% and the “Population Pyknosed Nuclei (%)” value [12] was 17%. For the same compound, the “Population Tubulin-Different-Phenotype (%)” value [12] was 6% and the “Total Cell Count” value [12] was 188.
